Data from ChEMBL document CHEMBL3352115, “Discovery of APD334: Design of a Clinical Stage Functional Antagonist of the Sphingosine-1-phosphate-1 Receptor” (ACS Med Chem Lett, 2014).
Calls of active or inactive are those of the source. No cut-off for these calls is given here.

Tests used:
Canis familiaris [1] = assay: Reduction in peripheral lymphocyte count in orally dosed dog measured after 24 hrs; assay type: ADME, organism-based; details: Canis lupus familiaris
Rhesus monkey [2] = assay: Reduction in peripheral lymphocyte count in orally dosed monkey measured after 24 hrs; assay type: ADME, organism-based; details: Macaca mulatta
[3] = Drug level in Sprague-Dawley rat brain at 14.5 ug/hr/kg dosed as constant infusion measured after 48 hrs; assay type: ADME, organism-based; details: iv, read-out: Drug uptake
In short: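 Male Sprague–Dawley rats given constant infusion at 14.5 μg/h/kg for 48 h; brain and plasma concentrations measured at 48 h.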

[4] = Ratio of plasma concentration in Sprague-Dawley rat at 14.5 ug/hr/kg dosed as constant infusion to IC50 for reduction in peripheral lymphocyte count in orally dosed rat; assay type: ADME, organism-based; details: in vivo, po
In short: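 Male Sprague–Dawley rats received a 48 h constant infusion at 14.5 μg/h/kg, and plasma drug concentration was taken at the 48 h time point. […] The ratio is the 48 h plasma concentration divided by that IC50.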

Mus musculus [5] = assay: Reduction in disease severity in C57Bl/6 mouse experimental autoimmune encephalomyelitis model of multiple sclerosis at 3 mg/kg dosed once daily beginning on day 18 and continued to day 37; assay type: functional, organism-based; set-up: dose 3 mg/kg
In short: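 Female C57Bl/6 mice with MOG35–55-induced EAE; once-daily treatment started day 18 after severe disease onset and continued to day 37; vehicle 0.5% methylcellulose; clinical scoring.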

Cytochrome P450 3A4 = Cytochrome P450 3A4 (Homo sapiens, UniProt P08684); assay: Inhibition of CYP3A4 (unknown origin); assay type: ADME
Cytochrome P450 2C9 = Cytochrome P450 2C9 (Homo sapiens, UniProt P11712); assay: Inhibition of CYP2C9 (unknown origin); assay type: ADME
Cytochrome P450 1A2 = Cytochrome P450 1A2 (Homo sapiens, UniProt P05177); assay: Inhibition of CYP1A2 (unknown origin); assay type: ADME
Cytochrome P450 2C19 = Cytochrome P450 2C19 (Homo sapiens, UniProt P33261); assay: Inhibition of CYP2C19 (unknown origin); assay type: ADME
Adenosine receptor A3 = Adenosine receptor A3 (Homo sapiens, UniProt P0DMS8); assay: Binding affinity to human adenosine A3 receptor
[6] = molecular target: Voltage-gated inwardly rectifying potassium channel KCNH2 (Homo sapiens, UniProt Q12809); assay: Inhibition of human ERG by patch clamp assay
Canis familiaris [7] = assay: Effect on pulse pressure in telemeterized dog up to 40 mg/kg; assay type: ADME, organism-based, Canis lupus familiaris; set-up: dose 40 mg/kg; details: in vivo
In short: (§1)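 Telemeterized dogs dosed at levels up to 40 mg/kg; pulse pressure, heart rate, body temperature and ECG parameters monitored.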

Canis familiaris [8] = assay: Effect on heart rate in telemeterized dog up to 40 mg/kg; assay type: ADME, organism-based, Canis lupus familiaris; set-up: dose 40 mg/kg; details: in vivo; in short: as §1
Rattus norvegicus [9] = assay: Effect on respiratory function in Sprague-Dawley rat up to 350 mg/kg; assay type: ADME, organism-based; set-up: dose 350 mg/kg; details: in vivo
In short: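 CNS (neurobehavioral) and respiratory safety studies in SD rats, doses up to 350 mg/kg.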

Rattus norvegicus [10] = assay: Toxicity in Sprague-Dawley rat assessed as mortality at 1000 mg/kg during 14 day repeat dose study; assay type: organism-based; set-up: dose 1000 mg/kg; details: in vivo, 336 h
In short: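 14-day repeat-dose rat toxicity study with dose groups of 30, 100, 300 and 1000 mg/kg; animals monitored for tolerability, mortality and CNS clinical signs.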

[11] = Cmax in Sprague-Dawley rat at 300 mg/kg; assay type: ADME, organism-based; set-up: dose 300 mg/kg; details: in vivo
In short: (§2)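 Sprague–Dawley rats dosed at 300 and 1000 mg/kg in a separate dose-proportionality exposure study; Cmax determined.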

[12] = Cmax in Sprague-Dawley rat at 1000 mg/kg; assay type: ADME, organism-based; set-up: dose 1000 mg/kg; details: in vivo; in short: as §2
Rattus norvegicus [13] = assay: Effect on liver function in Sprague-Dawley rat at 30 to 1000 mg/kg; assay type: ADME, organism-based; set-up: dose 30-1000 mg/kg; details: in vivo
[14] = molecular target: T1, Sphingosine 1-phosphate receptor 1 (Homo sapiens, UniProt P21453); assay: Agonist activity at human S1P1 receptor assessed as cAMP accumulation by HTRF assay; assay type: functional
In short: (§3)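 HTRF cyclase (cAMP) functional assay at S1P1 of each species; EC50 taken as mean of three or more replicates; efficacy given as % agonism relative to S1P.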

[15] = Half life in human liver microsomes; assay type: ADME
In short: (§4)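 Stability on incubation with liver microsomes of each species; half-life reported.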

[16] = Cmax in rat at 1 mg/kg equivalent, po; assay type: ADME, organism-based; set-up: dose 1 mg/kg, route oral; details: in vivo
In short: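 SD rat given L-arginine salt orally as a solution in sterile water, 1.0 mg/kg free-acid equivalent; Cmax measured.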

[17] = molecular target: T1, Sphingosine 1-phosphate receptor 1; assay: Induction of internalization of HA-tagged human S1P1 receptor expressed in CHO cells; assay type: cell-based
In short: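 CHO cells expressing HA-tagged human S1P1; receptor internalization measured, IC50 derived.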

[18] = molecular target: Sphingosine 1-phosphate receptor 1 (Rattus norvegicus, UniProt P48303); assay: Agonist activity at rat S1P1 receptor assessed as cAMP accumulation by HTRF assay; assay type: functional; in short: as §3
[19] = molecular target: Sphingosine 1-phosphate receptor 1 (Rattus norvegicus) (UniProt P48303); assay: Agonist activity at rat S1P1 receptor assessed as cAMP accumulation by HTRF assay relative to S1P; assay type: functional; in short: as §3
[20] = molecular target: T1, Sphingosine 1-phosphate receptor 1; assay: Agonist activity at human S1P1 receptor by beta-arrestin recruitment assay relative to S1P
[21] = molecular target: Sphingosine 1-phosphate receptor 3 (Homo sapiens, UniProt Q99500); assay: Agonist activity at human S1P3 receptor by beta-arrestin recruitment assay
[22] = Half life in dog liver microsomes; assay type: ADME, Canis lupus familiaris; in short: as §4
[23] = Systemic clearance in mouse at 1 mg/kg, iv; assay type: ADME, organism-based; set-up: dose 1 mg/kg, route intravenous; details: in vivo
[24] = Systemic clearance in dog at 1 mg/kg, iv; assay type: ADME, organism-based, Canis lupus familiaris; set-up: dose 1 mg/kg, route intravenous; details: in vivo
[25] = Systemic clearance in monkey at 1 mg/kg, iv; assay type: ADME, organism-based, Macaca mulatta; set-up: dose 1 mg/kg, route intravenous; details: rhesus monkey, in vivo
Rattus norvegicus [26] = assay: Systemic clearance in rat at 1 mg/kg, iv relative to liver blood flow; assay type: ADME, organism-based; set-up: dose 1 mg/kg, route intravenous; details: in vivo
Canis familiaris [27] = assay: Systemic clearance in dog at 1 mg/kg, iv relative to liver blood flow; assay type: ADME, organism-based, Canis lupus familiaris; set-up: dose 1 mg/kg, route intravenous; details: in vivo
Rhesus monkey [28] = assay: Systemic clearance in monkey at 1 mg/kg, iv relative to liver blood flow; assay type: ADME, organism-based, Macaca mulatta; set-up: dose 1 mg/kg, route intravenous; details: in vivo
[29] = Volume of distribution at steady state in mouse at 1 mg/kg, iv; assay type: ADME, organism-based; set-up: dose 1 mg/kg, route intravenous; details: in vivo, read-out: Vdss
[30] = Volume of distribution at steady state in rat at 1 mg/kg, iv; assay type: ADME, organism-based; set-up: dose 1 mg/kg, route intravenous; details: in vivo, read-out: Vdss
[31] = Volume of distribution at steady state in dog at 1 mg/kg, iv; assay type: ADME, organism-based, Canis lupus familiaris; set-up: dose 1 mg/kg, route intravenous; details: in vivo, read-out: Vdss
[32] = Volume of distribution at steady state in monkey at 1 mg/kg, iv; assay type: ADME, organism-based, Macaca mulatta; set-up: dose 1 mg/kg, route intravenous; details: rhesus monkey, in vivo, read-out: Vdss
[33] = Cmax in monkey at 1 mg/kg, iv or 3 mg/kg, po; assay type: ADME, organism-based, Macaca mulatta; details: rhesus monkey, in vivo
In short: (§5)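 Preclinical iv/po PK; amorphous free acid dosed orally as a suspension in 0.5% methyl cellulose; clearance and Vss from intravenous administration.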

[34] = Tmax in rat at 1 mg/kg, iv or 1 mg/kg, po; assay type: ADME, organism-based; details: in vivo
[35] = Tmax in monkey at 1 mg/kg, iv or 3 mg/kg, po; assay type: ADME, organism-based, Macaca mulatta; details: rhesus monkey, in vivo
[36] = AUC (0 to infinity) in rat at 1 mg/kg, iv or 1 mg/kg, po; assay type: ADME, organism-based; details: plasma; in short: as §5
[37] = Elimination half life in monkey at 3 mg/kg, po; assay type: ADME, organism-based, Macaca mulatta; set-up: dose 3 mg/kg, route oral; details: rhesus monkey, in vivo, read-out: beta t1/2 (converted); in short: as §5
Mus musculus [38] = assay: Reduction in peripheral lymphocyte count in orally dosed mouse measured after 24 hrs; assay type: ADME, organism-based

T1 sequence (P21453 whole entry): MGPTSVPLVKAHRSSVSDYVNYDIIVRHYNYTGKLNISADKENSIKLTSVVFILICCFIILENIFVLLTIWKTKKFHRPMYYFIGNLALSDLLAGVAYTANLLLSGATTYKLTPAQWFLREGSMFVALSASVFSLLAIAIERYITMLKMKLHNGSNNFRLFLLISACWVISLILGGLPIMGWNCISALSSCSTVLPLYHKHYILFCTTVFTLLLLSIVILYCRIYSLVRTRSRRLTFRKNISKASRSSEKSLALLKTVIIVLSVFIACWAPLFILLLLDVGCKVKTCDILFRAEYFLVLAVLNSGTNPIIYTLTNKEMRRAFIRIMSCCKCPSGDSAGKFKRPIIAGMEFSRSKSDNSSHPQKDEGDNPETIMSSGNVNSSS
Cytochrome P450 2C19, sequence (P33261 whole entry): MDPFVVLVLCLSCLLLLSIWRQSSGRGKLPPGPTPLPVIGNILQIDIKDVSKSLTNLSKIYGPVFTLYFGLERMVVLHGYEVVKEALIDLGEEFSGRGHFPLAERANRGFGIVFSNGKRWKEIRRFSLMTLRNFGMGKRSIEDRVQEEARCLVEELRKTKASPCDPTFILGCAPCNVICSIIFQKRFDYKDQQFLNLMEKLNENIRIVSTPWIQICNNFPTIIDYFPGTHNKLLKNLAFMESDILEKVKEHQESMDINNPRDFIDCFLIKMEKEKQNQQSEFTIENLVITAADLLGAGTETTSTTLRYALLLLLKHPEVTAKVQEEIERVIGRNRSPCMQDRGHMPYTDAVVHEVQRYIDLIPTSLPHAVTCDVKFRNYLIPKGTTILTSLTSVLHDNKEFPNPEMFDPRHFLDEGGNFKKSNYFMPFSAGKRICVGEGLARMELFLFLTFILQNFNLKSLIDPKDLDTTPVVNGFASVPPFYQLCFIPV
Voltage-gated inwardly rectifying potassium channel KCNH2, sequence (Q12809 whole entry): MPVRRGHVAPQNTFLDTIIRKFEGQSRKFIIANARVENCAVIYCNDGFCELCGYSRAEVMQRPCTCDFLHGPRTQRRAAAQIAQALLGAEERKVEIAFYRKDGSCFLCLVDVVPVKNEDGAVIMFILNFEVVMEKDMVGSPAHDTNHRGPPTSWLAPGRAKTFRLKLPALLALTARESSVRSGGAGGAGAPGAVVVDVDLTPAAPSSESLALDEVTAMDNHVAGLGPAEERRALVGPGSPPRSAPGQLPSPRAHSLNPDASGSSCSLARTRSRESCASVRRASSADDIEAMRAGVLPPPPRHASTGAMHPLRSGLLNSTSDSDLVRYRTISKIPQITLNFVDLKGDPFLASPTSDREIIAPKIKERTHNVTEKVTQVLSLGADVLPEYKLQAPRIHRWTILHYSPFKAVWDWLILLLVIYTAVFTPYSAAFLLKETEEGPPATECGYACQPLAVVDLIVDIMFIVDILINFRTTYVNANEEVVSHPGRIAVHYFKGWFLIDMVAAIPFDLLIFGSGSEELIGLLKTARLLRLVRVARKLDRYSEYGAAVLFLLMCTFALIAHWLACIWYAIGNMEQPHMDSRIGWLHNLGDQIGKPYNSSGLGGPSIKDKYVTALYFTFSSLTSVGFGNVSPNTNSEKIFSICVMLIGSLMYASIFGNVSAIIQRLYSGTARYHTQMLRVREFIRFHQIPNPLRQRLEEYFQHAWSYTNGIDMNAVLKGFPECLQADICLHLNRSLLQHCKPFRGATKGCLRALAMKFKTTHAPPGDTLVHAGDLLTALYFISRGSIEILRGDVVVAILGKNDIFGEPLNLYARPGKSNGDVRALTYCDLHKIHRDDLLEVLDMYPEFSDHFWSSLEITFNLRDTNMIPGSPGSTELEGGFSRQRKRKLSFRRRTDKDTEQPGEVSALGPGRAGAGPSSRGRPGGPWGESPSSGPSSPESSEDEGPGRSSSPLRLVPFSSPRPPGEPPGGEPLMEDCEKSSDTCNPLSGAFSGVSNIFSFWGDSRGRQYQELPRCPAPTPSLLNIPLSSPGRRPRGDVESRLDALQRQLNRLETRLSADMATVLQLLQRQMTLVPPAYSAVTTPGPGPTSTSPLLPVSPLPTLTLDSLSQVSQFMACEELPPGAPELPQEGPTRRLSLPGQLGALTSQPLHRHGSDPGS
Adenosine receptor A3, sequence (P0DMS8 whole entry): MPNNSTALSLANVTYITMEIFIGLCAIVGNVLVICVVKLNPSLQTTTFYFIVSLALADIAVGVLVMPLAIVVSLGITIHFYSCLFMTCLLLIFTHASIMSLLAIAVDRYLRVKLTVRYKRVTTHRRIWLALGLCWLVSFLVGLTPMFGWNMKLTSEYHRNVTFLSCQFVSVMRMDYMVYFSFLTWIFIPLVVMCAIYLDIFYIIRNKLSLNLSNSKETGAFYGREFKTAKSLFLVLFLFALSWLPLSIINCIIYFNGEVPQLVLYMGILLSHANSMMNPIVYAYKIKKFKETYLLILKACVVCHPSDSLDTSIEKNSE
Cytochrome P450 2C9, sequence (P11712 whole entry): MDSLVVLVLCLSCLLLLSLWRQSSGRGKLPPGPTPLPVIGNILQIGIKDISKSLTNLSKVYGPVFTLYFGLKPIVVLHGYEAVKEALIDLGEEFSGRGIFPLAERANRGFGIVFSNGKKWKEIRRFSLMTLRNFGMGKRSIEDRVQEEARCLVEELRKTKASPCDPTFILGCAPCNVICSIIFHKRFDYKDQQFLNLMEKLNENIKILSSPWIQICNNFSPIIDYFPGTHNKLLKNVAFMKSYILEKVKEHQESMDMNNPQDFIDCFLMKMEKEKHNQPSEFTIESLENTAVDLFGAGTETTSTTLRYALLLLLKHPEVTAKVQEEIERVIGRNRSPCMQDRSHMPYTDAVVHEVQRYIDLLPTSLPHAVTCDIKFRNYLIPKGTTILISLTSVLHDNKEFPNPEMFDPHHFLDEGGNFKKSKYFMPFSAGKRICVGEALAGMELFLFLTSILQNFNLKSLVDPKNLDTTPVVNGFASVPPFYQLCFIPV
Sphingosine 1-phosphate receptor 3, sequence (Q99500 whole entry): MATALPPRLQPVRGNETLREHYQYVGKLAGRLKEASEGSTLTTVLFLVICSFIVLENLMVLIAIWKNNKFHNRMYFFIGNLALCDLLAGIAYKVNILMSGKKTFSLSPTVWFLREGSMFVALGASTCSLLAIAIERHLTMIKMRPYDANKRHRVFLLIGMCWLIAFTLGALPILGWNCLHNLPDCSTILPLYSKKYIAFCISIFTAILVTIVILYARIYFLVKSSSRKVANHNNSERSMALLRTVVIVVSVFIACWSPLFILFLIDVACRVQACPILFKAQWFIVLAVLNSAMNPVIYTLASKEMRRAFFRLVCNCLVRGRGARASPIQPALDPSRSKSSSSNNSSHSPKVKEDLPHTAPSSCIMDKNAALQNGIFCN
Sphingosine 1-phosphate receptor 1 (Rattus norvegicus), sequence (P48303 whole entry): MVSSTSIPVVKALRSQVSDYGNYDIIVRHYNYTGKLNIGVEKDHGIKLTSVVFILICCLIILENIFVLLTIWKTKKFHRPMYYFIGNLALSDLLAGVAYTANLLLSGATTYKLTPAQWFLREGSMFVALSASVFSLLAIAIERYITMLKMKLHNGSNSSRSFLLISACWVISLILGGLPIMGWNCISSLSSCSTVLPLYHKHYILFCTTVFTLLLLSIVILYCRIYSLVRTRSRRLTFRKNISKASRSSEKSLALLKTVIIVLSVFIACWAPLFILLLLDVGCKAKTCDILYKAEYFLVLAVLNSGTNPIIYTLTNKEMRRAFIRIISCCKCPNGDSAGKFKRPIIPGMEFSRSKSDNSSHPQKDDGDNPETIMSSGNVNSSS
Sphingosine 1-phosphate receptor 1 (Rattus norvegicus, UniProt P48303), sequence (P48303 whole entry): as above
Cytochrome P450 1A2, sequence (P05177 whole entry): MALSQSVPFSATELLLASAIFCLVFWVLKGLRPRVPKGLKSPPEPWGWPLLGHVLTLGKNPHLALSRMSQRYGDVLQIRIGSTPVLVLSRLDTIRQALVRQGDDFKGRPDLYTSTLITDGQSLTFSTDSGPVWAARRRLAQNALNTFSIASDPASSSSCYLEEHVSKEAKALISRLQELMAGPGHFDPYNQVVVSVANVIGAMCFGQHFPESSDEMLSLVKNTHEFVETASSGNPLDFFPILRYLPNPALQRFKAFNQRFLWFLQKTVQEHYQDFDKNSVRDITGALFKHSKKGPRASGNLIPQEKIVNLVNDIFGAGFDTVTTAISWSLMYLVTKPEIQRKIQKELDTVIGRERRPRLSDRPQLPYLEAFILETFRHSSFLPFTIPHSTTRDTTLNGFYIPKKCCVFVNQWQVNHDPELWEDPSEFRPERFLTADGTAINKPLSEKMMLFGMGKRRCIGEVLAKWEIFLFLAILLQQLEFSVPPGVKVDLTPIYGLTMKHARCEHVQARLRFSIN
Cytochrome P450 3A4, sequence (P08684 whole entry): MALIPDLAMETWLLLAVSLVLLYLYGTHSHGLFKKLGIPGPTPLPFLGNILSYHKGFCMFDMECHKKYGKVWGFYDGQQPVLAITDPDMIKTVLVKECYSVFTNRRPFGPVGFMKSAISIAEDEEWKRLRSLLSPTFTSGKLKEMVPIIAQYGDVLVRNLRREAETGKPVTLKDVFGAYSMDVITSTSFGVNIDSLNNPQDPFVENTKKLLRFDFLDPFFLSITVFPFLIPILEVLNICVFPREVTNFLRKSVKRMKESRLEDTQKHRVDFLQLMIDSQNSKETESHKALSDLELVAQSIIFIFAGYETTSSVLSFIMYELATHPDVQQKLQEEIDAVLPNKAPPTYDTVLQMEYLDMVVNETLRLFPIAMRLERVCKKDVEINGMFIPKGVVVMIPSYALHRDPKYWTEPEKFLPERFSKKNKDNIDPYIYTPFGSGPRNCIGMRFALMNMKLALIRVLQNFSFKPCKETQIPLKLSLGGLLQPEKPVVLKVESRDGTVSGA

For `O=C(O)C[C@H]1CCc2c1[nH]c1ccc(OCc3ccc(C4CCCC4)c(C(F)(F)F)c3)cc21` [ETRASIMOD], the IC50 (Canis familiaris [1]) was 58 nM, the IC50 (Rhesus monkey [2]) was 98 nM and the concentration at 48 h [3] was 0.21 µM. The Ratio [4] was 2, the Activity (Mus musculus [5]) was “Active” and the IC50 (Cytochrome P450 3A4) was over 50000 nM. It also gave an IC50 (Cytochrome P450 2C9) of over 50000 nM, an IC50 (Cytochrome P450 1A2) of over 50000 nM and an IC50 (Cytochrome P450 2C19) of over 50000 nM. The IC50 (Adenosine receptor A3) was 3300 nM, the IC50 [6] was over 30000 nM and the Activity (Canis familiaris [7]) was “Non-toxic”. For the same compound, the Activity (Canis familiaris [8]) was “Non-toxic”, the Activity (Rattus norvegicus [9]) was “Non-toxic” and the Activity (Rattus norvegicus [10]) was “Toxic”. The Cmax [11] was 136 µM, the Cmax [12] was 183 µM and the Activity (Rattus norvegicus [13]) was “Non-toxic”. The EC50 [14] was 0.04 nM, the half-life [15] was over 1 h and the Cmax [16] was 361 ng/mL. It also gave an IC50 [17] of 1.88 nM, an EC50 [18] of 0.32 nM and an Emax [19] of 99%. For the same compound, the Emax [20] was 110%, the EC50 [21] was over 10000 nM and the half-life [22] was over 1 h. The clearance [23] was 1.83 mL/min/kg, the clearance [24] was 0.23 mL/min/kg and the clearance [25] was 0.947 mL/min/kg. It also gave a CL (Rattus norvegicus [26]) of 3.45%, a CL (Canis familiaris [27]) of 0.746% and a CL (Rhesus monkey [28]) of 2.23%. The Vd [29] was 1.93 L/kg, the Vd [30] was 1.61 L/kg and the Vd [31] was 0.609 L/kg. It also gave a Vd [32] of 0.411 L/kg, a Cmax [33] of 2870 ng/mL and a Tmax [34] of 7.33 h. The Tmax [35] was 3.33 h, the AUC(0-inf) [36] was 3790 ng·h/mL and the half-life [37] was 6.37 h. The IC50 (Mus musculus [38]) was 101 nM.
